hiPSC survival = increases survival of single human iPS cells | hiPSC single-cell survival, ATPlite luminescence; 100% = ROCK inhibitor wells, 0% = DMSO | 360,000 compounds, 0.044% hits | survival enhancement, % at 20 µM; in the data active = survival enhancement above about 18%;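 note: cells exposed to compounds for 16 hours before the ATP read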
ABCB6 inh MLPCN = human ABCB6 transporter inhibition | 360,000 compounds, 0.19% hits | Q9NP58 | fluorescence ratio to DMSO, % at 10 µM | AID 602162 | K562-ABCB6 porphyrin accumulation, flow cytometry, 1 h; hits give low values;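 active = fluorescence ratio to DMSO below 75%, the collection mean minus 3 SD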;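 note: signal is porphyrin accumulated inside mitochondria; 100% equals median channel fluorescence of DMSO control wells; lower ratio means ABCB6 inhibition with less porphyrin fluorescence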
FAS-TE inh = blocks the thioesterase domain of human fatty acid synthase; P49327; recombinant FAS-TE, OMFH fluorogenic substrate, fluorescence endpoint; inhibition, % at 15 µM; 360,000 compounds, 0.67% hits;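 active = compounds whose normalised, plate-corrected inhibition of enzyme fluorescence in the single-dose primary screen is 50% or more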;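 note: 0% = DMSO with enzyme and 100% = substrate without enzyme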
Target sequence (P49327 whole entry, looked up, the tested form may be a part): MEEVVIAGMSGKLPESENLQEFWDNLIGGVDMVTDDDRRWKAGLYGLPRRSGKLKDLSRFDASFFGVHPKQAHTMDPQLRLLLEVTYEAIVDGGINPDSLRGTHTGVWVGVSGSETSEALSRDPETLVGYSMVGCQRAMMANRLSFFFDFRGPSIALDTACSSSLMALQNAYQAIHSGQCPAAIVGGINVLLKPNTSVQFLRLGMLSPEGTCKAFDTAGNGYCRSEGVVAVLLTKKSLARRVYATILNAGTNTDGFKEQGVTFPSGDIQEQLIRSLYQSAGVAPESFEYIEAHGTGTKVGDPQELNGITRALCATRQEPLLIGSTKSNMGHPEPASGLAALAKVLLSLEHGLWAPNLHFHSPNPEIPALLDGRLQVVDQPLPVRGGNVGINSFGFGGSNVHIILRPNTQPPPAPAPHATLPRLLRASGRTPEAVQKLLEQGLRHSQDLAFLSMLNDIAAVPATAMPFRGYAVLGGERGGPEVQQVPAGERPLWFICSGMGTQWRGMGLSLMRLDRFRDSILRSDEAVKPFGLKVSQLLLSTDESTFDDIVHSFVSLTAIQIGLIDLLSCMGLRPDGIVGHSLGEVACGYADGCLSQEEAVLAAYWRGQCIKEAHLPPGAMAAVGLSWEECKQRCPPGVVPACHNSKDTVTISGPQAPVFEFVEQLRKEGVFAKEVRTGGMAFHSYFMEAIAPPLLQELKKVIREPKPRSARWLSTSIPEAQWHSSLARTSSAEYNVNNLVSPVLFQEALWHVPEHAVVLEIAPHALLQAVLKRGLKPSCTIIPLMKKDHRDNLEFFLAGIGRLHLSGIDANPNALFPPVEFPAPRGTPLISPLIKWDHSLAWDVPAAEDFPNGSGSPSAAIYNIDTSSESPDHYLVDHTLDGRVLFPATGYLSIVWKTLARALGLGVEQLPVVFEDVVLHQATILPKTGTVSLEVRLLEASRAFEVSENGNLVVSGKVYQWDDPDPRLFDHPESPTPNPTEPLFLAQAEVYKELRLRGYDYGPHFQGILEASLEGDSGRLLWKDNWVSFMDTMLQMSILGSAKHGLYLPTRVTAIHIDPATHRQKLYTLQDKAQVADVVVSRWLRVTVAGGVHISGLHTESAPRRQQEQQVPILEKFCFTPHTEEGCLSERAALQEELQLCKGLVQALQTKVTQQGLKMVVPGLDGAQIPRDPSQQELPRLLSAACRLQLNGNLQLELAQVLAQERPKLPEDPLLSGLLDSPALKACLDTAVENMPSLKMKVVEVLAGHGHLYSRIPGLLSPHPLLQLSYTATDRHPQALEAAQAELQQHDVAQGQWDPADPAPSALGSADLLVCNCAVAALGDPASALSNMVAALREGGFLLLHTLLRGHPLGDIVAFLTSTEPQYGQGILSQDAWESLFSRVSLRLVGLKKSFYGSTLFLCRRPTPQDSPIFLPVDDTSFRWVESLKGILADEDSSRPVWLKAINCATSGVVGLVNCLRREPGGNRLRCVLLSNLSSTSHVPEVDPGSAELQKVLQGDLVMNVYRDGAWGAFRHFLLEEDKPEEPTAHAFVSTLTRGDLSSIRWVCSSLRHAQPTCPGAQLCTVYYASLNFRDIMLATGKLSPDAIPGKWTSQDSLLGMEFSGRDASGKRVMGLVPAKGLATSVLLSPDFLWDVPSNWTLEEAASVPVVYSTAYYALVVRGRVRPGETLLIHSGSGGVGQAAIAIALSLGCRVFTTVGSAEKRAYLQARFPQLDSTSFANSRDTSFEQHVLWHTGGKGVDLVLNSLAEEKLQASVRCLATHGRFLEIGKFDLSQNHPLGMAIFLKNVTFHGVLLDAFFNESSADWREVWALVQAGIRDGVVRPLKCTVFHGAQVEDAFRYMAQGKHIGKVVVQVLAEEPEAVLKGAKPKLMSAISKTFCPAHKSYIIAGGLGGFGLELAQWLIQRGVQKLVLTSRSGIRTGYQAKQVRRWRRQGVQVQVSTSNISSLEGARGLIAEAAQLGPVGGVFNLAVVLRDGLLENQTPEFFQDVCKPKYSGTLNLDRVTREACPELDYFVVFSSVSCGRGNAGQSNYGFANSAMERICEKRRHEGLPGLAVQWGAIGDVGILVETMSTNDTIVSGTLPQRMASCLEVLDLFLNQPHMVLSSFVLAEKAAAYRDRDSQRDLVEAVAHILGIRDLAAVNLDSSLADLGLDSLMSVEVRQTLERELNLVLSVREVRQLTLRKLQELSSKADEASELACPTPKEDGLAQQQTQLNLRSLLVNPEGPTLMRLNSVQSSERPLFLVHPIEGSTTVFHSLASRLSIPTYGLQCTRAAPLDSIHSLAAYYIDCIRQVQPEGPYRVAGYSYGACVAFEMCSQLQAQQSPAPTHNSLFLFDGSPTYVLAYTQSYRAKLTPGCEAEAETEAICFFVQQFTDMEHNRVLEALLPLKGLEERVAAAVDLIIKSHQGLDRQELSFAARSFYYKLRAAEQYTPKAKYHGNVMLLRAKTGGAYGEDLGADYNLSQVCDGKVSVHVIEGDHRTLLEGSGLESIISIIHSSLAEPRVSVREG
SENP1 FRET inh = SENP1 (human) catalytic domain inhibition; Q9P0U3; recombinant SENP1 catalytic domain, CyPet-SUMO1-YPet FRET cleavage; inhibition, % at 10 µM; 360,000 compounds, 0.21% hits;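 active = inhibition at least 30% at 10 µM, raw YFP signal under a set limit, fluorescence ratio 0.5 to 1.5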;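 note: 0% = enzyme with DMSO and 100% = no enzyme wells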
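System: Recombinant human SENP1 catalytic domain, His6-tagged | Incubation: Enzyme reaction for 50 min at room temperature, dark | Medium: Tris pH 8 with BME, BSA, NP40 and catalase | Also added: 25 nM SUMO1 FRET substrate | Compound: 10 µM single point, 0.5% DMSO | Measured by: FRET fluorescence in CFP and YFP emission channels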
* = called active by the depositor; i = inactive. A selection: hits, their analogues and other compounds. The true share with any hit is near 1.1%.

SMILES | hiPSC survival | ABCB6 inh MLPCN | FAS-TE inh | SENP1 FRET inh
COC(=O)/C(=C\C=C\c1ccccc1)NC(=O)c1ccccc1 | -2 | 92 | 1 | 0
CC(C)C[C@@]12C(=O)N(c3cccc(F)c3)C(=O)N1[C@H](c1ccc(Br)cc1)[C@@H]1C(=O)N(C(C)(C)C)C(=O)[C@@H]12 | -1 | 98 | 48 | -1
Cn1cccc1CC(=O)N/N=C\c1c2ccccc2cc2ccccc12 | 1 | 73* | -5 | -28
COc1cccc(/C=N/Nc2nn3cnnc3c3ccccc23)c1O | 0 | 97 | 10 | 55*
C#CCCOC(=O)N1C2=NC(C(=O)OC)=C(C(=O)OC)[C@@H]3N(Cc4ccccc4)c4ccccc4[C@]23C[C@H]1C(=O)OC | 1 | 96 | 13 | 1
Cc1c(NC(C)c2cc(Cl)ccc2O)c(=O)n(-c2ccccc2)n1C (stereo not drawn) | 1 | 101 | 0 | 0
CN1C(=O)C(N=Nc2ccccc2C(=O)O)N(C)C1=S (stereo not drawn) | -2 | 93 | 10 | 56*
CC(Cc1ccccc1)NC(=O)c1ccc([N+](=O)[O-])cc1 (stereo not drawn) | -1 | 97 | 22 | 0
CC(OC(=O)c1ccc2c(=O)n3c(nc2c1)CCC3)C(=O)Nc1ccc(C(N)=O)cc1 (stereo not drawn) | 26* | 91 | -5 | -47
COc1ccc(C(=O)N2CCCCCC2)cc1S(=O)(=O)N1CCOCC1 | -1 | 104 | -4 | 1
O=C(Nc1ccccc1OC(F)F)c1cccc(S(=O)(=O)N2CCCC2)c1 | 0 | 98 | -1 | 2
CC(C)(C)N1C(=O)[C@H]2[C@@H](c3ccc(Br)cc3)N3C(=O)N(c4cccc(Br)c4)C(=O)[C@@]3(Cc3ccccc3)[C@H]2C1=O | 0 | 97 | 86* | 2
CC(C)c1ccc2[nH]c3nc(SCC(=O)N4CCOCC4)nnc3c2c1 | 0 | 95 | -2 | -2
COc1ccc(-c2csc(/C(C#N)=C\c3ccc(OC)c([N+](=O)[O-])c3)n2)cc1 | 2 | 118 | 30 | -25
COc1cccc(N2CCN(CC(=O)Nc3nc4c(s3)CC(C)CC4)CC2)c1 (stereo not drawn) | 1 | 84 | 19 | 0
CN(CCOc1ccc(-c2ccn(S(=O)(=O)c3c(Cl)cccc3Cl)n2)cc1)c1ccccn1 | 19* | 99 | 23 | 0
CCCc1nc2c(=O)n(C)c(=O)nc-2n(C)n1 | 0 | 104 | 4 | 34*
Cc1cc[n+](-c2[nH]c(=O)sc2/C=N/N=C(\[O-])c2ccccc2)cc1C | 0 | 100 | -34 | 40*
Cc1cccc(-c2nnc(SCC(=O)N3c4ccccc4CCc4ccccc43)n2C)c1 | 1 | 90 | -4 | -2
O=C(O)c1cccc(S(=O)(=O)N2CCN(Cc3ccc4c(c3)OCO4)CC2)c1 | 0 | 80 | -4 | 2
Cc1ccc(OCC(=O)NCc2cccs2)cc1 | 0 | 97 | -6 | 0
COc1cc(/C=C2\SC(=O)N(CCNC(=O)c3sc4cc(F)ccc4c3Cl)C2=O)cc(OC)c1OC | 0 | 73* | 12 | 0
C=CC[C@]12CCc3ccccc3C1N(c1ccc(C(=O)OCC)cc1)C2=O (stereo partly drawn) | 2 | 95 | 30 | 0
COC(=O)c1cn(NC(=O)c2cccc(N(C)C)c2)c(=O)c2ccccc12 | -2 | 72* | -5 | 3
CC(=NCCc1ccccc1)C1=C(O)CSC1=O | -2 | 74* | -8 | 0
SMILES | hiPSC survival | ABCB6 inh MLPCN | FAS-TE inh | SENP1 FRET inh
CCCCOc1ccc(OCCCC)c2c1NC1(N2)C(=O)N(C(C)=O)c2ccccc21 | 3 | 95 | 4 | 45*
O=S(=O)(Nc1ccc(-c2ccc(NS(=O)(=O)c3ccccc3)cc2)cc1)c1ccccc1 | -3 | 99 | 16 | 0
CN(C(=O)COC(=O)c1nc(Cl)c(Cl)c(Cl)c1Cl)C1CCS(=O)(=O)C1 (stereo not drawn) | 42* | 105 | -6 | 0
COc1cccc(CC(=O)N[C@@H](CCSC)c2nc3ccccc3[nH]2)c1 | 0 | 95 | 3 | -2
Cc1ccc(C(=O)NC(C)CCc2ccccc2)cc1[N+](=O)[O-] (stereo not drawn) | 2 | 94 | 74* | 0
CCOCCc1nnc(NC(=O)CS(=O)(=O)c2ccc(C)cc2)s1 | 0 | 92 | -2 | 0
CCc1ccc(C(C)NC(=O)COC(=O)c2ccc(-n3cnnn3)cc2)cc1 (stereo not drawn) | -1 | 99 | -11 | 1
COc1ccc([C@@H]2[C@@H]3C(=O)N(C(C)(C)C)C(=O)[C@@H]3[C@]3(Cc4ccccc4)C(=O)N(c4ccc(C(F)(F)F)cc4)C(=O)N23)cc1 | -3 | 89 | 40 | 0
COc1ccccc1N1C(=O)CC(Sc2nccc(C)n2)C1=O (stereo not drawn) | -1 | 97 | -9 | 2
CC[n+]1ccccc1/C=C/c1ccc(N(C)C)cc1 | -2 | i | -10 | 87*
CC(=O)Oc1cc(O)c2c(=O)c(OC(C)=O)c(-c3ccc(OC(C)=O)c(OC(C)=O)c3)oc2c1 | -1 | 102 | 4 | 51*
COc1cccc(OCC(=O)NN=C2c3ccccc3-c3ccccc32)c1 | 6 | 44* | 11 | 3
COC(=O)[C@]1(Cc2ccccc2)N[C@H](c2ccc(-c3ccc4c(c3)OCO4)cc2)[C@@H]2C(=O)N(C)C(=O)[C@@H]21 | -4 | 100 | 86* | 0
CCN1C(=O)[C@H]2[C@@H](c3ccc(-c4ccc5c(c4)OCO5)c(OC)c3)N[C@@](CC(C)C)(C(=O)OC)[C@H]2C1=O | -3 | 98 | 32 | 1
Cc1cccc(NC(=O)CCC(=O)N/N=C/c2cc([N+](=O)[O-])ccc2O)c1 | -2 | 94 | 39 | 4
COc1ccc(CN2C(=O)C(CC(=O)NCCCCc3ccccc3)CC(C(=O)N3CCCCCC3)=C2C)cc1 (stereo not drawn) | -3 | 99 | 16 | -1
Cc1ccc(NC(=O)COC(=O)CCC2CCCC2)c(Br)c1 | 1 | 98 | 12 | 4
O=C(NC1CCN(Cc2ccccc2)CC1)C1CCN(S(=O)(=O)c2ccc(Cl)cc2)CC1 | 0 | 95 | -4 | 0
O=C(N/C(=C\c1ccc([N+](=O)[O-])cc1)C(=O)N1CCOCC1)c1ccccc1 | 3 | 99 | -1 | -1
O=C(O)c1ccccc1C1=Nc2ccc(O)cc2Oc2cc(O)ccc21 | -1 | 99 | -132 | 59*
CCOc1ccc(NC(=O)CSc2nnnn2C2CCCC2)cc1 | 0 | 95 | 0 | 2
O=C(COc1ccc2c3c(c(=O)oc2c1)CCC3)N1CCCC1 | 0 | 100 | -3 | -4
CCC(C)[C@@H](NC(=O)OC(C)(C)C)c1nnc(S(=O)(=O)Cc2cccc(C)c2)o1 (stereo partly drawn) | -3 | 96 | 60* | 2
Cc1sc2ncnc(N=Nc3c(O)[nH]c4ccccc34)c2c1C | -2 | 130 | -9 | 18
CC[C@@]12C(=O)N(c3cccc(Cl)c3)C(=O)N1[C@H](c1ccc(Br)cc1)[C@@H]1C(=O)N(C(C)(C)C)C(=O)[C@@H]12 | 4 | 97 | 56* | 0
O=[N+]([O-])c1ccc(O)c(/C=N\N=C2c3ccccc3-c3ccccc32)c1 | 2 | 96 | 7 | 58*
COc1ccc(NC(=O)c2ccc(CN(c3cc(Cl)ccc3C)S(=O)(=O)c3ccccc3)cc2)cc1OC | 0 | 101 | 62* | 1
